Laboratory results: ChEMBL document CHEMBL4371044, “Celastrol Promotes Weight Loss in Diet-Induced Obesity by Inhibiting the Protein Tyrosine Phosphatases PTP1B and TCPTP in the Hypothalamus” (J Med Chem, 2018)
The source made the active and inactive calls. No cut-off for these calls is given here.

Tests used:
[1] = biological target: T1, Tyrosine-protein phosphatase non-receptor type 2 (Homo sapiens, UniProt P17706); test: Inhibition of human N-terminal His6-tagged TCPTP catalytic domain (1 to 336 residues) expressed in Escherichia coli strain Rosetta2 (DE3) using DiFMUP as substrate preincubated for 10 mins followed by substrate addition and measured after 10 mins by fluorescence assay
T1 sequence (P17706 whole entry): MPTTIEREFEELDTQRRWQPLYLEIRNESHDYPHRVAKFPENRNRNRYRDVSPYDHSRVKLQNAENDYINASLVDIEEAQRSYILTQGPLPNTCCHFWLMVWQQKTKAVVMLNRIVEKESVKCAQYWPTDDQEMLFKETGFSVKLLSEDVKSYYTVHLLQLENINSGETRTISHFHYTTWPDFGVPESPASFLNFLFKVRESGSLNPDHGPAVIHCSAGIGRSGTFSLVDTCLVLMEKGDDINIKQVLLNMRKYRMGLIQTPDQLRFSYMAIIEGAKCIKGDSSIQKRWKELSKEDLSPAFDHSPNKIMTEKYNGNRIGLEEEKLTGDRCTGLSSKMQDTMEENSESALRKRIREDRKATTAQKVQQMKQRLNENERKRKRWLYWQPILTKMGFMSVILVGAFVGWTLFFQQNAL
In short: (§1)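 Tag-cleaved, SEC-purified enzyme at 1 nM, preincubated 10 min with compound at 15 concentrations from 0–500 μM (5% DMSO final) in 25 mM Bis-Tris propane pH 7.5, 50 mM NaCl, 2 mM EDTA. DiFMUP added at each construct's Km (10, 7, 10, 9 μM for PTP1B1−298, PTP1B1−393, TCPTP1−296, TCPTP1−336). Read ex 358/em 455 nm continuously 10 min at 37 °C; triplicate; log(inhibitor)-response fit.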

[2] = biological target: T2, Tyrosine-protein phosphatase non-receptor type 1 (Homo sapiens, UniProt P18031); test: Inhibition of human N-terminal His6-tagged PTP1B catalytic domain (1 to 393 residues) expressed in Escherichia coli strain Rosetta2 (DE3) using DiFMUP as substrate preincubated for 10 mins followed by substrate addition and measured after 10 mins by fluorescence assay; in short: as §1
T2 sequence (P18031 whole entry): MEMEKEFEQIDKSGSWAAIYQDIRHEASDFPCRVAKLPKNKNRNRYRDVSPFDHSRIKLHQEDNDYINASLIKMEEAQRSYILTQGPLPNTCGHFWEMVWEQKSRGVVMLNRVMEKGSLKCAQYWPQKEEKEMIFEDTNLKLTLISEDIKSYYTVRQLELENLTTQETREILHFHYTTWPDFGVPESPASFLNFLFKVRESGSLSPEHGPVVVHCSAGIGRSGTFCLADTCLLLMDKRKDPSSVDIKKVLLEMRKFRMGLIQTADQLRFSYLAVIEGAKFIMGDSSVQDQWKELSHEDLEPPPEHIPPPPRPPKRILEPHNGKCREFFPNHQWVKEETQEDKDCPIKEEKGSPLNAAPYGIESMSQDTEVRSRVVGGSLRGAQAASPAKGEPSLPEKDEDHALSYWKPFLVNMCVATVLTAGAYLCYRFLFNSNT

[3] = biological target: T3, Tyrosine-protein phosphatase non-receptor type 1 (Homo sapiens) (UniProt P18031); test: Inhibition of human N-terminal His6-tagged PTP1B catalytic domain (1 to 393 residues) expressed in Escherichia coli strain Rosetta2 (DE3) at 500 uM using DiFMUP as substrate preincubated for 10 mins followed by substrate addition and measured after 10 mins by fluorescence assay
T3 sequence (whole entry): T2 sequence (P18031 whole entry)

[4] = biological target: T4, Tyrosine-protein phosphatase non-receptor type 2 (Homo sapiens) (UniProt P17706); test: Inhibition of human N-terminal His6-tagged TCPTP catalytic domain (1 to 336 residues) expressed in Escherichia coli strain Rosetta2 (DE3) at 500 uM using DiFMUP as substrate preincubated for 10 mins followed by substrate addition and measured after 10 mins by fluorescence assay
T4 sequence (whole entry): T1 sequence (P17706 whole entry)

Row | IC50 [1] [µM] | IC50 [2] [µM] | SMILES | inhibition [3] | inhibition [4]
1 | 478 | 910 | Nc1ccc(NC(=O)C(=O)O)cc1 | – | –
2 | – | – | CC1=C(CO)C(=O)O[C@@H]([C@@H](C)[C@H]2CC[C@H]3[C@@H]4C[C@H]5O[C@]56[C@@H](O)C=CC(=O)[C@]6(C)[C@H]4CC[C@]23C)C1 | inactive | inactive
3 | – | – | Cc1c(O)c(O)cc2c1CC=C1[C@@]2(C)CC[C@@]2(C)[C@@H]3C[C@](C)(C(=O)O)CC[C@]3(C)CC[C@]12C | Active | Active
